Laboratory results: ChEMBL document CHEMBL4334446, “Evaluating the effects of fluorine on biological properties and metabolic stability of some antitubulin 3-substituted 7-phenyl-pyrroloquinolinones” (Eur J Med Chem, 2019)

Key:
[1] = test system: HL-60; experiment: Growth inhibition of human HL60 cells incubated for 72 hrs by MTT assay; type: functional; conditions: HL-60, 72 h
Outline: (§1)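 Leukemia lines were grown in RPMI-1640; the CEM^Vbl-100 medium also contained 100 ng/mL vinblastine. Cells were seeded at 8 × 10³ per well and left 18 h at 37 °C, 5% CO2. Medium was then replaced with fresh medium holding graded compound concentrations (DMSO stocks), in triplicate, for 72 h. Viability was read by MTT, and GI50 = concentration inhibiting proliferation 50%.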

[2] = test system: Jurkat; experiment: Growth inhibition of human Jurkat cells incubated for 72 hrs by MTT assay; type: functional; outline: as §1
[3] = test system: MCF7; experiment: Growth inhibition of human MCF7 cells incubated for 72 hrs by MTT assay; type: functional; conditions: MCF7, 72 h
[4] = test system: MDA-MB-468; experiment: Growth inhibition of human MDA-MB-468 cells incubated for 72 hrs by MTT assay; type: functional; conditions: MDA-MB-468, 72 h
[5] = test system: HeLa; experiment: Growth inhibition of human HeLa cells incubated for 72 hrs by MTT assay; type: functional
[6] = test system: MDA-MB-231; experiment: Growth inhibition of human MDA-MB-231 cells incubated for 72 hrs by MTT assay; type: functional; conditions: MDA-MB-231, 72 h
[7] = Growth inhibition of human DND41 cells incubated for 72 hrs by MTT assay; type: functional; conditions: DND41, 72 h; outline: as §1
[8] = test system: RS4-11; experiment: Growth inhibition of human RS4:11 cells incubated for 72 hrs by MTT assay; type: functional; conditions: RS4-11, 72 h; outline: as §1
[9] = test system: HT-29; experiment: Growth inhibition of human HT-29 cells incubated for 72 hrs by MTT assay; type: functional; conditions: HT-29, 72 h
[10] = test system: A2058; experiment: Growth inhibition of human A2058 cells incubated for 72 hrs by MTT assay; type: functional; conditions: A2058, 72 h
[11] = test system: A-375; experiment: Growth inhibition of human A375 cells incubated for 72 hrs by MTT assay; type: functional; conditions: A-375, 72 h
[12] = biological target: Tubulin (Bos taurus) (UniProt Q6B856+Q862L2+Q862F3); experiment: Inhibition of [3H]colchicine binding to bovine brain tubulin at 5 uM relative to control
Outline: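 Bovine brain tubulin at 1 µM was incubated with 5 µM [3H]colchicine and the test compound at 5 µM. Inhibition of colchicine binding was measured relative to a control.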

[13] = Stability in phosphate buffer at pH 7.4 at 10 uM incubated for 30 mins by HPLC analysis; type: physicochemical; conditions: pH 7.4, 0.5 h
Outline: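 No microsomes or NADPH: compound (10 μM final) held in 0.1 M KH₂PO₄ pH 7.4 at 37 °C. Samples taken at 0 and 30 min, quenched with ice-cold acetonitrile, centrifuged, analysed by HPLC with fluorescence detection. Percent parent remaining relative to 0 min; mean ± SD, n = 3.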

[14] = Metabolic stability in human liver microsomes at 10 uM incubated for 30 mins in phosphate buffer at pH 7.4 by HPLC analysis; type: ADME, Microsome; conditions: pH 7.4, 0.5 h
Outline: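 Test compound (10 μM, final) incubated at 37 °C with pooled mixed-gender HLMs (0.5 mg/mL) in 0.1 M KH₂PO₄ pH 7.4 without NADPH. Sampled at 0 and 30 min, quenched with ice-cold acetonitrile, centrifuged, supernatant analysed by HPLC with fluorescence detection (ex 344/em 493 nm). Percent remaining calculated from peak area relative to 0 min; mean ± SD, n = 3.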

[15] = Metabolic stability in human liver microsomes at 10 uM incubated for 15 mins in presence of NADPH and non-selective CYP inhibitor quercetin by HPLC analysis; type: ADME, Microsome; conditions: 0.25 h
Outline: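 Compound (10 µM) was incubated 0 and 15 min at 37 °C with pooled HLMs and 1 mM NADPH in 0.1 M KH2PO4 pH 7.4, with or without 100 µM quercetin. Parent remaining was measured by HPLC-fluorescence relative to 0 min; mean ± SD, n = 3.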

[16] = Time-dependent metabolic stability in human liver microsomes at 10 uM incubated for 30 mins in presence of NADPH by HPLC analysis; type: ADME, Microsome; conditions: 0.5 h
Outline: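 Pooled mixed-gender HLMs (0.5 mg/mL) plus 1 mM NADPH in 0.1 M KH₂PO₄ pH 7.4, compound 10 μM final, 37 °C. Reaction started with microsomes after 3-min equilibration. Stopped with ice-cold acetonitrile at 0, 2, 5, 15, 30 min, then HPLC-fluorescence of supernatant. Percent remaining vs 0 min (mean ± SD, n = 3). Half-life = 0.693/k from linear regression of Ln % remaining vs time.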

[17] = Metabolic stability in human liver microsomes assessed as half life at 10 uM incubated for 30 mins in presence of NADPH by HPLC analysis; type: ADME, Microsome
Outline: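 Compound (10 µM) was incubated at 37 °C with 0.5 mg/mL pooled HLMs and 1 mM NADPH in 0.1 M KH2PO4 pH 7.4, sampled at 0, 2, 5, 15 and 30 min. Controls without NADPH, or buffer only, ran 0 and 30 min. Parent was quantified by HPLC-fluorescence as % of the 0 min level, n = 3. t1/2 = 0.693/k, with k from regression of ln % remaining versus time.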

[18] = biological target: Tubulin (Bos taurus, UniProt Q6B856+Q862L2+Q862F3); experiment: Inhibition of bovine brain tubulin polymerization preincubated for 15 mins followed by GTP addition and measured for 20 mins by turbidimetry-based spectrophotometric method
Outline: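 Bovine brain tubulin (10 µM) was preincubated with varying compound concentrations in 0.8 M monosodium glutamate, pH 6.6, for 15 min at 30 °C, then cooled to 0 °C. GTP was added to 0.4 mM final and the mix warmed to 30 °C. Turbidity was followed at 350 nm. IC50 = concentration inhibiting extent of assembly 50% after 20 min.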

[19] = Metabolic stability in human liver microsomes assessed as parent compound decline at 10 uM incubated for 60 mins in absence of NADPH by HPLC analysis; type: ADME, Microsome; conditions: read-out: Drug degradation
Outline: (§2)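 Compound (10 µM) was incubated 0 or 60 min at 37 °C with pooled HLMs (1 mg/mL), with or without 1 mM NADPH, or in buffer only (0.1 M KH2PO4 pH 7.4). Reactions were stopped with ice-cold acetonitrile. Remaining parent was measured by HPLC-fluorescence relative to 0 min; mean ± SD, n = 3.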

[20] = Growth inhibition of human PBL cells incubated for 72 hrs by MTT assay; type: cell-based; conditions: PBL cells (peripheral blood lymphocytes)
Outline: (§3)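 PBL from healthy donors were isolated on a Lymphoprep gradient, held overnight in RPMI-1640 with 10% FBS, and the non-adherent cells resuspended at 5 × 10^5 cells/mL. Proliferating cultures got 2.5 µg/mL PHA; resting cultures got none. Compound was added at several concentrations for 72 h and viability read by MTT. GI50 reported as mean ± SEM of three experiments.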

[21] = Metabolic stability in human liver microsomes assessed as parent compound decline at 10 uM incubated for 60 mins in presence of NADPH by HPLC analysis; type: ADME, Microsome; conditions: read-out: Drug degradation; outline: as §2
[22] = Selectivity ratio of GI50 for PHA-stimulated human PBL cells to GI50 for human DND41 cells incubated for 72 hrs by MTT assay
Outline: (§4)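 Leukemia cells (CEM, DND-41, Jurkat) were grown in RPMI-1640 at 8×10³ cells/well and left 18 h. Donor PBL were gradient-separated, held overnight, and non-adherent cells set at 5×10^5 cells/mL with 2.5 µg/mL PHA. Both were exposed 72 h at 37 °C to graded compound concentrations, read by MTT. The ratio is PBL GI50 over leukemia GI50.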

[23] = Selectivity ratio of GI50 for human PBL cells to GI50 for human Jurkat cells incubated for 72 hrs by MTT assay
Outline: as §4, with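 “overnight in RPMI-1640/10% FBS,” for “overnight,”, “without PHA (resting).” for “with 2.5 µg/mL PHA.”, “h” for “h at 37 °C”, “graded” for “graded compound”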

[24] = test system: B16-BL6; experiment: Growth inhibition of mouse B16-BL6 cells incubated for 72 hrs by MTT assay; type: functional; conditions: B16-BL6, 72 h
[25] = test system: B16-BL6; experiment: Antitumour activity against mouse B16-BL6 cells allografted in C57BL/6 mouse assessed as reduction in tumor mass at 7.5 mg/kg, ip administrated every other day relative to control; type: functional
Outline: (§5)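 Male C57BL/6 mice (six weeks old) got 2.5×10^5 BL6-B16 murine melanoma cells s.c. in the dorsolateral flank, in PBS. Once tumors were measurable (about 100 mm³), mice were randomized and given drug i.p. every other day in 50 µL DMSO. Vehicle (DMSO) group served as control. Tumor volume = (D × d²)/2; tumor weight taken at end. 5 animals per group, mean ± SEM.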

[26] = test system: B16-BL6; experiment: Antitumour activity against mouse B16-BL6 cells allografted in C57BL/6 mouse assessed as reduction in tumor mass at 3 mg/kg, ip administrated every other day relative to control; type: functional; outline: as §5
[27] = Growth inhibition of PHA-stimulated human PBL cells incubated for 72 hrs by MTT assay; type: cell-based; conditions: PHA-stimulated PBL cells (peripheral blood lymphocytes); outline: as §3
[28] = Selectivity ratio of GI50 for human PBL cells to GI50 for human DND41 cells incubated for 72 hrs by MTT assay
Outline: as §4, with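 “overnight in RPMI-1640/10% FBS,” for “overnight,”, “without PHA (resting).” for “with 2.5 µg/mL PHA.”, “h” for “h at 37 °C”, “graded” for “graded compound”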

[29] = Selectivity ratio of GI50 for human PBL cells to GI50 for human CEM cells incubated for 72 hrs by MTT assay; type: functional
Outline: as §4, with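 “overnight in RPMI-1640/10% FBS,” for “overnight,”, “without PHA (resting).” for “with 2.5 µg/mL PHA.”, “h” for “h at 37 °C”, “graded” for “graded compound”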

[30] = Selectivity ratio of GI50 for PHA-stimulated human PBL cells to GI50 for human Jurkat cells incubated for 72 hrs by MTT assay; outline: as §4
[31] = test system: CCRF-CEM; experiment: Growth inhibition of human CEM cells incubated for 72 hrs by MTT assay; type: functional; outline: as §1
[32] = Selectivity ratio of GI50 for PHA-stimulated human PBL cells to GI50 for human CEM cells incubated for 72 hrs by MTT assay; outline: as §4
[33] = Growth inhibition of multidrug-resistant human CEM/VBL100 cells incubated for 72 hrs by MTT assay; type: functional; conditions: CEM/VBL100, 72 h; outline: as §1
[34] = Toxicity in C57BL/6 mouse allografted with mouse B16-BL6 cells assessed as change in body weight at 3 to 7.5 mg/kg, ip administrated every other day; type: organism-based; conditions: in vivo
Outline: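 Male six-week-old C57BL/6 mice were given BL6-B16 murine melanoma cells subcutaneously in the dorsolateral flank in PBS. Once tumours reached about 100 mm³, mice were randomised and dosed intraperitoneally every other day with 3.0 or 7.5 mg/kg in DMSO, or vehicle alone. Body weight change was followed; 5 animals per group, mean ± SEM.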

| SMILES | GI50 [1] [nM] | GI50 [2] [nM] | GI50 [3] [nM] | GI50 [4] [nM] | GI50 [5] [nM] | GI50 [6] [nM] | GI50 [7] [nM] | GI50 [8] [nM] | GI50 [9] [nM] | GI50 [10] [nM] | GI50 [11] [nM] | inhibition [12] [%] | IC50 [18] [nM] | other results |
| --- | --- | --- | --- | --- | --- | --- | --- | --- | --- | --- | --- | --- | --- | --- |
| O=C(Oc1cc(-c2ccccc2)nc2ccc3[nH]ccc3c12)c1ccccc1F | 2310 | 324 | 3460 | 1320 | 501 | 5590 | 2420 | 697 | 216 | 1490 | 2550 | – | – | – |
| CCn1ccc2c3c(=O)cc(-c4ccc(F)cc4)[nH]c3ccc21 | 1440 | 334 | 51.3 | 43 | 340 | 206 | 477 | 293 | 447 | 1180 | 69.8 | 12 | 3700 | Stability [13]: Stable; Stability [14]: Stable; Stability [15]: Stable; Stability [16]: Unstable; half-life at 10 µM [17]: 10.6 min |
| O=C(c1ccccc1)n1ccc2c3c(=O)cc(-c4cccc(F)c4)[nH]c3ccc21 | 15.1 | 32.4 | 103 | 871 | 13.3 | 454 | 10.2 | 56 | 402 | – | – | 70 | 380 | metabolised at 1 h, 10 µM [19]: 20%; GI50 at 72 h [20]: 45600 nM; metabolised at 1 h, 10 µM [21]: 20%; RatioGI50 [22]: 10000 - 30000; RatioGI50 [23]: 10000 - 30000; GI50 [24]: 18 nM; inhibition in vivo at 7.5 mg/kg [25]: 58.4%; inhibition in vivo at 3 mg/kg [26]: 16.7%; GI50 at 72 h [27]: 17600 nM; RatioGI50 [28]: 10000 - 30000; RatioGI50 [29]: 10000 - 30000; RatioGI50 [30]: 10000 - 30000; GI50 [31]: 44 nM; RatioGI50 [32]: 10000 - 30000; GI50 [33]: 36 nM; Activity [34]: Non-Toxic |
